# Source: PubChem BioAssay
# SR-BI HDL uptake: inhibitors of SR-BI mediated HDL lipid uptake, primary screen, ldlA[mSR-BI] cells, fluorescence, single point; Scavenger receptor class B member 1 (Mus musculus), Q61009; ldlA[mSR-BI] CHO cells, DiI-HDL uptake fluorescence, 3 h; inhibition, % at 12.5 µM; 320,000 tested, 0.96% active;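 active = mean replicate inhibition of at least 70% and a set share of replicates each scoring 70 or more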;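 also: 0% = median of neutral control wells and 100% = median of positive control wells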
# CAL PDZ FP-1: untagged CAL PDZ binding inhibitors, primary screen, biochemical, fluorescence polarization, HTS; Golgi-associated PDZ and coiled-coil motif-containing protein (Homo sapiens), Q9HD26; purified CAL PDZ, TMR-peptide fluorescence polarization, 1 h; inhibition, % at 24.9 µM; 300,000 tested, 0.92% active; AID 602252, 2012;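 active = mean inhibition of at least 30% with at least half of replicates also reaching 30%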;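 also: 0% = DMSO neutral control and 100% = excess unlabeled competitor peptide PRC23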
# SR-BI DiI-HDL act: activators of SR-BI mediated DiI-HDL uptake, primary screen, ldlA[mSR-BI] CHO cells, DiI fluorescence | 3 h; 100 = double the neutral-control signal | activation, % at 12.5 µM | 320,000 tested, 0.096% active | AID 504775, 2011;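 active = mean replicate activation of at least 60% and every replicate at or above 60%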;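 also: 0% = median plate neutral-control signal and 100% = twice that signal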
#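 Assay system: LDL receptor-deficient CHO ldlA cells overexpressing murine SR-BI / Medium: BSA-supplemented, HEPES-buffered Ham's F12, pH 7.4 / Probe or stimulus: DiI-labelled HDL at 10 µg/mL final / Timing: compound with DiI-HDL co-incubation, 3 h at 37 °C / Technique: bottom-read cell fluorescence after medium removal, ex 550/em 595 nm / Measure: HDL uptake via cellular fluorescence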
# CAL PDZ FP-2: CAL PDZ peptide-binding inhibitors, primary screen, biochemical, fluorescence polarization, Cer-tagged CAL PDZ, HTS; 330,000 tested, 0.02% active; inhibition, % at 20 µM; Golgi-associated PDZ and coiled-coil motif-containing protein (Homo sapiens), Q9HD26; purified CAL PDZ, TMR-peptide fluorescence polarization, 1 h; AID 504414, 2011;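 active = highest replicate inhibition of at least 40%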;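 also: plate controls were DMSO neutral control wells for no effect and unlabeled competitor peptide control wells for full effect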
#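 Material – purified CerCALP PDZ construct · Detection – FP readout, S and P plane fluorescence · Measure – percent inhibition from loss of millipolarization · Controls – unlabelled peptide for full inhibition, DMSO wells as neutral · Probe or stimulus – TMR-labelled reporter peptide T*-PRC34 bound in PDZ groove · Times – 1 h at RT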
# ATG4B inhibitor: ATG4B protease inhibitors, primary screen, biochemical, fluorescence, uHTS | ATG4B cleavage of LC3-PLA2, NBD-HPC fluorescence, 1 h | inhibition, % at 8.33 µM | 340,000 tested, 0.51% active; in the data active = inhibition above about 40%
# Target sequence (Q9Y4P1 whole entry, looked up): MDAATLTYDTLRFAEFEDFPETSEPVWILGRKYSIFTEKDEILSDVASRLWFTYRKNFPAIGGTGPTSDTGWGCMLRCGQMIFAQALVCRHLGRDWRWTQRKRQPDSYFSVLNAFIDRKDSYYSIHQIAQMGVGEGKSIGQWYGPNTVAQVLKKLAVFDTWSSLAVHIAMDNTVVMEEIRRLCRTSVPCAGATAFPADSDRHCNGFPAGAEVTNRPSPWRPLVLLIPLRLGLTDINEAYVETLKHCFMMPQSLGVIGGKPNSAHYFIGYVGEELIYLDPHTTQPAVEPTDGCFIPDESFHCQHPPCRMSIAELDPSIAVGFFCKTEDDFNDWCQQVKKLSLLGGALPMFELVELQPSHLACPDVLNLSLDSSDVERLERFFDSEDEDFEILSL
# Active calls of the source: *; · = no result shown; + = active, no number. Compounds with a hit are over-represented: about 2.3% of the library has one in this group of screens.
SMILES,SR-BI HDL uptake,CAL PDZ FP-1,SR-BI DiI-HDL act,CAL PDZ FP-2,ATG4B inhibitor
CCOC(=O)c1cccc(NC(=O)/C=C/c2cccc([N+](=O)[O-])c2)c1,73*,·,-73,-3,-3
COc1ccccc1/C=C/C(=O)Nc1cccc(C(C)=O)c1,76*,-15,-76,-3,-16
COc1cc(C2C3=C(CC(C)(C)CC3=O)N(C)C3=C2C(=O)CC(C)(C)C3)cc(Br)c1O,23,-1,-23,-1,3
O=C(Nc1nc(-c2ccc(F)cc2)cs1)c1cccc(N2C(=O)CCC2=O)c1,81*,-2,-81,-4,-8
CC(=O)OCC(=O)[C@@]1(O)CC[C@H]2[C@@H]3CCC4=CC(=O)CC[C@]4(C)[C@H]3C(=O)C[C@@]21C,-8,·,8,0,4
OCC1(CCOc2ccccc2)CCN(Cc2cccn2-c2ncccn2)CC1,-5,56*,5,-1,4
CC(=O)OCC(=O)C1(O)CCC2C3CC(F)C4=CC(=O)CCC4(C)C3C(=O)CC21C (stereo not given),-14,130*,14,0,2
O=C(NCCCNC(=O)c1c(F)cccc1F)c1c(F)cccc1F,78*,2,-78,-1,5
CCN1C(=O)/C(=C\C=C2/C=CC=CN2CC)SC1=S,-21,5,21,-1,10
CC(C)CN(C(=O)CSc1nncn1-c1ccccc1)c1c(N)n(CC(C)C)c(=O)[nH]c1=O,2,2,-2,-1,-1
O=C(COc1ccc(/C=N/NS(=O)(=O)c2ccccc2)cc1)NCc1ccccc1,-4,-4,4,-1,-5
CCn1c2ccccc2c2cc(NC(=O)c3cc(OC)cc(OC)c3)ccc21,77*,-2,-77,0,-8
Cc1ccccc1OCC(=O)NCCCNC(=O)c1cccnc1,2,-3,-2,-1,-10
COc1cc(NC(=O)C2CC(=O)N(CCc3ccccc3)C2)cc(OC)c1 (stereo not given),4,4,-4,-3,1
COc1cc(/C=C/C(=O)OCC(=O)c2c(N)n(C)c(=O)n(C)c2=O)ccc1OCC#N,71*,-3,-71,-3,-13
COc1ccc(OCC(=O)NCc2nc(-c3ccccc3)no2)cc1,6,·,-6,-1,0
CCCS(=O)(=O)c1nc(S(=O)(=O)c2ccc(C)cc2)c(NCCCN2CCCC2=O)s1,8,42*,-8,-1,-4
NNC(=S)Nc1c(Br)cc(F)cc1Br,-16,-3,16,-2,3
O=S(=O)(/N=C(/c1ccccc1)N1CCOCC1)c1ccc(Br)cc1,-24,37*,24,-2,-8
CC(CNC(=O)COc1ccccc1)OC(=O)Nc1cccc(Cl)c1 (stereo not given),-4,-3,4,-3,-17
CC1(C)Cc2nc3oc4c(SCC(N)=O)ncnc4c3cc2CO1,·,·,·,·,3
CCN1CCCc2cc(CN(CCN3CCOCC3)C(=S)Nc3ccccc3C)ccc21,24,17,-24,0,2
O=C(NN=C(Cc1ccccc1)Cc1ccccc1)c1ccccc1O,-298,-6,299*,-2,4
O=[N+]([O-])c1cccc(/C=C2\CCC(/C=N/Nc3ccc4ccccc4n3)=C2N2CCOCC2)c1,88*,-3,-88,-1,-1
Cc1cc(-c2ccccc2)nc2[nH]n(-c3ccccc3)c(=O)c12,-7,-1,7,-3,-3
SMILES,SR-BI HDL uptake,CAL PDZ FP-1,SR-BI DiI-HDL act,CAL PDZ FP-2,ATG4B inhibitor
Cc1ccc(NC(=S)NC2CCN(Cc3ccccc3)CC2)cc1C,16,47*,-16,-1,-9
CC(=O)Nc1ccc(S(=O)(=O)NCCC(=O)N2CCc3ccccc32)cc1,·,-3,·,-2,-8
Fc1ccc(C2=NN(c3ccccc3)C(c3ccco3)C2)cc1 (stereo not given),21,0,-21,-1,1
O=C(NC1CCCCCC1)C1CC(=O)N(c2ccc(Cl)cc2)C1 (stereo not given),-17,-10,17,-4,1
Cc1noc(/C=C/c2ccco2)c1S(=O)(=O)N1CCC(C(=O)NC(C)c2ccccc2)CC1 (stereo not given),81*,·,-81,0,-2
CNS(=O)(=O)c1cc(C(=O)O)ccc1OC,-19,-2,19,·,3
Cc1cccc(NCc2ccc(N(C)C)cc2)n1,-2,-2,2,1,-1
CCN(CC)S(=O)(=O)c1ccc(O)c(NC(=O)CN2CCc3ccccc3C2)c1,-11,45*,11,-2,-7
O=C(NCCc1ccccc1)c1cc(=O)[nH]c2ccccc12,-10,3,10,-1,-11
COCc1cc(C)nc(SCC(=O)Nc2ccc3c(c2)n(C)c(=O)n3C)c1C#N,-5,-2,5,-1,0
O=c1c2sc3ccccc3c2[nH]c(=S)n1CCN1CCOCC1,-71,-3,71*,-1,-2
CCN(CC)CCCNC(=O)CSc1nc(-c2ccc(F)cc2)cc(C(F)(F)F)n1,86*,-7,-86,-1,4
COc1cc(-n2ccnc2SC)c(Cl)cc1Cl,0,54*,0,0,1
O=C1Nc2ccc(F)cc2C12Nc1ccccc1-c1nnc(SCc3ccccc3)nc1O2 (stereo not given),·,-1,·,-2,6
COc1ccc(CN2CCNC(=O)C2CC(=O)NC2CCCCCCC2)cc1OC (stereo not given),3,55*,-3,0,-3
O=C(N/N=C/c1cc(Br)cc(Br)c1O)c1cccc(S(=O)(=O)N2CCOCC2)c1,·,1,·,-4,1
O=C(O)c1ccc(Nc2nc(-c3ccc([N+](=O)[O-])cc3)nc3ccccc23)cc1,14,·,-14,0,0
Cc1cc(C(=O)NP(=O)(N2CCOCC2)N2CCOCC2)c(C)n1-c1ccc(N(C)C)cc1,0,88*,0,-1,-8
CCC(=O)N1N=C(c2cccs2)CC1c1ccc(C)cc1 (stereo not given),18,1,-18,-1,-1
CC(C)=CC(=O)Nc1cccc(S(=O)(=O)NC2=NCCCCC2)c1,-19,47*,19,1,-4
N#C/C(=C/c1cn(-c2ccccc2)nc1-c1cccc(OCc2ccccc2)c1)C(=O)NCCCn1ccnc1,-84,·,84*,-3,-20
O=c1ccc(-c2nc3ccccc3n2Cc2ccc(Cl)cc2)c[nH]1,-9,41*,9,·,5
COc1cc(/C=N/NC(=O)c2cc3ccccc3cc2O)ccc1OCCN1CCCCC1,77*,-6,-77,-4,-2
